According to ChEMBL document CHEMBL1944570, “Discovery of 4''-ether linked azithromycin-quinolone hybrid series: influence of the central linker on the antibacterial activity” (ACS Med Chem Lett, 2011):
In brackets after ≈: the same amount, converted by molar mass.

How the values were obtained:
[1] = tested on: Staphylococcus aureus; assay: Antibacterial activity against efflux mediated macrolide resistant Staphylococcus aureus by agar microdilution method; type: functional
Outline: (§1)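 MIC by agar microdilution following NCCLS standards; strains drawn from the PLIVA Research Institute culture collection. MIC reported in μg/mL.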

[2] = tested on: Staphylococcus aureus; assay: Antibacterial activity against ciprofloxacin-resistant Staphylococcus aureus by agar microdilution method; type: functional; outline: as §1
[3] = tested on: Streptococcus pneumoniae; assay: Antibacterial activity against erythromycin-susceptible Streptococcus pneumoniae by agar microdilution method; type: functional; outline: as §1
[4] = Inhibition of Escherichia coli topoisomerase 4-mediated relaxation of supercoiled pBR322 DNA
[5] = tested on: Staphylococcus aureus; assay: Antibacterial activity against erythromycin-susceptible Staphylococcus aureus by agar microdilution method; type: functional
Outline: (§2)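 Agar microdilution MIC per NCCLS standards against strains from the Pliva Research Institute culture collection; values in µg/mL. Panel included erythromycin-susceptible strains and strains with inducible or constitutive MLS resistance.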

[6] = tested on: Moraxella catarrhalis; assay: Antibacterial activity against Moraxella catarrhalis by agar microdilution method; type: functional; outline: as §2
[7] = tested on: Haemophilus influenzae; assay: Antibacterial activity against Haemophilus influenzae B0529 by agar microdilution method; type: functional; outline: as §2
[8] = tested on: Staphylococcus aureus; assay: Antibacterial activity against Staphylococcus aureus with inducible resistance to MLS by agar microdilution method; type: functional; outline: as §1
[9] = tested on: Streptococcus pyogenes; assay: Antibacterial activity against constitutive MLS resistant Streptococcus pyogenes by agar microdilution method; type: functional; outline: as §1
[10] = Inhibition of protein synthesis using Escherichia coli S30 extracts preincubated for 10 mins measured after 50 mins by luciferase reporter gene assay; type: functional
[11] = tested on: Staphylococcus aureus; assay: Antibacterial activity against constitutive MLS resistant Staphylococcus aureus by agar microdilution method; type: functional; outline: as §1
[12] = tested on: Streptococcus pyogenes; assay: Antibacterial activity against erythromycin-susceptible Streptococcus pyogenes by agar microdilution method; type: functional; outline: as §1
[13] = Inhibition of Escherichia coli DNA gyrase-mediated supercoiling of relaxed pBR322 DNA
[14] = tested on: Streptococcus pyogenes; assay: Antibacterial activity against efflux mediated macrolide resistant Streptococcus pyogenes by agar microdilution method; type: functional; outline: as §1
[15] = tested on: Streptococcus pneumoniae; assay: Antibacterial activity against constitutive MLS resistant Streptococcus pneumoniae by agar microdilution method; type: functional; outline: as §1
[16] = tested on: Streptococcus pneumoniae; assay: Antibacterial activity against efflux mediated macrolide resistant Streptococcus pneumoniae by agar microdilution method; type: functional; outline: as §1
[17] = tested on: Streptococcus pyogenes; assay: Antibacterial activity against Streptococcus pyogenes with inducible resistance to MLS by agar microdilution method; type: functional; outline: as §1

Row | Structure (SMILES) | MIC [1] [µg/mL] | MIC [2] [µg/mL] | MIC [3] [µg/mL] | IC50 [4] [µM] | MIC [5] [µg/mL] | MIC [6] [µg/mL] | MIC [7] [µg/mL] | MIC [8] [µg/mL] | MIC [9] [µg/mL] | IC50 [10] [µM] | MIC [11] [µg/mL] | MIC [12] [µg/mL] | IC50 [13] [µM] | MIC [14] [µg/mL] | MIC [15] [µg/mL] | MIC [16] [µg/mL] | MIC [17] [µg/mL]
1 | CC[C@H]1OC(=O)[C@H](C)[C@@H](O[C@H]2C[C@@](C)(OC)[C@@H](OCCNCCOCCNc3cc4c(=O)c(C(=O)O)cn(C5CC5)c4cc3Cl)[C@H](C)O2)[C@H](C)[C@@H](O[C@@H]2O[C@H](C)C[C@H](N(C)C)[C@H]2O)[C@](C)(O)C[C@@H](C)CN(C)[C@H](C)[C@H]2OC(=O)O[C@@]21C | 0.25 (≈ 0.214 µM) | 32 (≈ 27.4 µM) | ≤ 0.125 | 60 | ≤ 0.125 | ≤ 0.125 | 0.5 (≈ 0.429 µM) | 0.25 (≈ 0.214 µM) | 0.5 (≈ 0.429 µM) | 0.28 | 32 (≈ 27.4 µM) | ≤ 0.125 | 70 |  |  |  | 
2 | CC[C@H]1OC(=O)[C@H](C)[C@@H](O[C@H]2C[C@@](C)(OC)[C@@H](OCCNCCOCCNc3cc4c(=O)c(C(=O)O)cn(C5CC5)c4cc3Cl)[C@H](C)O2)[C@H](C)[C@@H](O[C@@H]2O[C@H](C)C[C@H](N(C)C)[C@H]2O)[C@](C)(O)C[C@@H](C)CN(C)[C@H](C)[C@@H](O)[C@]1(C)O | 0.5 (≈ 0.438 µM) | ≥ 64 | ≤ 0.125 | 50 | ≤ 0.125 | 0.125 (≈ 0.11 µM) | 0.5 (≈ 0.438 µM) | 0.25 (≈ 0.219 µM) | 1 (≈ 0.877 µM) | 0.35 | 64 (≈ 56.1 µM) | ≤ 0.125 | 60 | 0.125 (≈ 0.11 µM) | 0.25 (≈ 0.219 µM) |  | 
3 | CC[C@H]1OC(=O)[C@H](C)[C@@H](O[C@H]2C[C@@](C)(OC)[C@@H](OCCCC(=O)NCCNc3cc4c(cc3F)c(=O)c(C(=O)O)cn4C3CC3)[C@H](C)O2)[C@H](C)[C@@H](O[C@@H]2O[C@H](C)C[C@H](N(C)C)[C@H]2O)[C@](C)(O)C[C@@H](C)CN(C)[C@H](C)[C@@H](O)[C@]1(C)O | 16 (≈ 14.3 µM) | ≥ 64 | 1 (≈ 0.891 µM) |  | 8 (≈ 7.13 µM) | 2 (≈ 1.78 µM) | 8 (≈ 7.13 µM) | 8 (≈ 7.13 µM) | 16 (≈ 14.3 µM) |  | 64 (≈ 57 µM) | 1 (≈ 0.891 µM) |  | 16 (≈ 14.3 µM) | 1 (≈ 0.891 µM) | 4 (≈ 3.56 µM) | 1 (≈ 0.891 µM)
4 | CC[C@H]1OC(=O)[C@H](C)[C@@H](O[C@H]2C[C@@](C)(OC)[C@@H](OCCCC(=O)NCCOCCNc3cc4c(cc3F)c(=O)c(C(=O)O)cn4C3CC3)[C@H](C)O2)[C@H](C)[C@@H](O[C@@H]2O[C@H](C)C[C@H](N(C)C)[C@H]2O)[C@](C)(O)C[C@@H](C)CN(C)[C@H](C)[C@@H](O)[C@]1(C)O | 32 (≈ 27.4 µM) | ≥ 64 | 0.5 (≈ 0.429 µM) |  | 16 (≈ 13.7 µM) | 8 (≈ 6.86 µM) | 16 (≈ 13.7 µM) | 64 (≈ 54.9 µM) | 4 (≈ 3.43 µM) |  | 64 (≈ 54.9 µM) | 0.25 (≈ 0.214 µM) |  | 2 (≈ 1.71 µM) | 8 (≈ 6.86 µM) | 0.25 (≈ 0.214 µM) | 0.25 (≈ 0.214 µM)
5 | CC[C@H]1OC(=O)[C@H](C)[C@@H](O[C@H]2C[C@@](C)(OC)[C@@H](OCCCC(=O)NCCOCCOCCNc3cc4c(=O)c(C(=O)O)cn(C5CC5)c4cc3Cl)[C@H](C)O2)[C@H](C)[C@@H](O[C@@H]2O[C@H](C)C[C@H](N(C)C)[C@H]2O)[C@](C)(O)C[C@@H](C)CN(C)[C@H](C)[C@@H](O)[C@]1(C)O | 8 (≈ 6.52 µM) | ≥ 64 | ≤ 0.125 |  | 16 (≈ 13 µM) | 2 (≈ 1.63 µM) | 8 (≈ 6.52 µM) | 64 (≈ 52.2 µM) | 4 (≈ 3.26 µM) |  | 64 (≈ 52.2 µM) | 0.25 (≈ 0.204 µM) |  | 1 (≈ 0.815 µM) | 64 (≈ 52.2 µM) | 0.25 (≈ 0.204 µM) | 0.5 (≈ 0.408 µM)
6 | CC[C@H]1OC(=O)[C@H](C)[C@@H](O[C@H]2C[C@@](C)(OC)[C@@H](O)[C@H](C)O2)[C@H](C)[C@@H](O[C@@H]2O[C@H](C)C[C@H](N(C)C)[C@H]2O)[C@](C)(O)C[C@@H](C)CN(C)[C@H](C)[C@@H](O)[C@]1(C)O [AZITHROMYCIN] | > 64 | ≥ 64 | ≤ 0.125 |  | 1 (≈ 1.34 µM) | 0.25 (≈ 0.334 µM) | 1 (≈ 1.34 µM) | > 64 | > 64 |  | > 64 | ≤ 0.125 |  | 1 (≈ 1.34 µM) | > 64 | 4 (≈ 5.34 µM) | 8 (≈ 10.7 µM)
7 | O=C(O)c1cn(C2CC2)c2cc(N3CCNCC3)c(F)cc2c1=O [CIPROFLOXACIN] | ≤ 0.125 | ≥ 64 | ≤ 0.125 | 3 |  | 0.125 (≈ 0.377 µM) | ≤ 0.125 | ≤ 0.125 | 0.5 (≈ 1.51 µM) | > 50 |  | 2 (≈ 6.04 µM) | 0.8 | ≤ 0.125 | 0.25 (≈ 0.754 µM) | 0.25 (≈ 0.754 µM) | 0.25 (≈ 0.754 µM)
8 | CC[C@H]1OC(=O)[C@H](C)C(=O)[C@H](C)[C@@H](O[C@@H]2O[C@H](C)C[C@H](N(C)C)[C@H]2O)[C@](C)(OC)C[C@@H](C)C(=O)[C@H](C)[C@H]2N(CCCCn3cnc(-c4cccnc4)c3)C(=O)O[C@]12C [TELITHROMYCIN] | 0.25 (≈ 0.308 µM) | ≥ 64 | ≤ 0.125 | > 50 | ≤ 0.125 | ≤ 0.125 | 1 (≈ 1.23 µM) | 0.5 (≈ 0.616 µM) | 4 (≈ 4.93 µM) | 0.23 | > 64 | ≤ 0.125 | > 50 | 0.25 (≈ 0.308 µM) |  | 0.5 (≈ 0.616 µM) | 
